Results as given in ChEMBL document CHEMBL5058577, “EUbOPEN Chemogenomics Library 2 (Multiplex)” (2022).

Tested on: HEK-293T
Test: Multiplex assay against HEK293T
Assay type: toxicity, cell-based
Conditions: human
Procedure, shortened: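 At seeding, live cells were stained with Hoechst33342, BioTracker Green Microtubule Cytoskeleton Dye, MitoTracker Red and Annexin V Alexa Fluor 680. After compound addition they were imaged on a CQ1 microscope at 37°C and 5% CO2, and CellPathfinder machine-learning gating sorted them into Hoechst high-intensity objects or normal cells, with normal cells further split into healthy, pyknosed or fragmented nuclei and pyknosed cells into mitotic or apoptotic. Tubulin, mitochondrial-mass and membrane-permeability phenotypes are given as per cents of cells with healthy nuclei.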

[1] = 12 h, 1 µM, compound concentration 1 uM, replicate 1
[2] = 12 h, 1 µM, compound concentration 1 uM, replicate 2
[3] = 12 h, 10 µM, compound concentration 10 uM, replicate 1
[4] = 12 h, 10 µM, compound concentration 10 uM, replicate 2
[5] = 24 h, 1 µM, compound concentration 1 uM, replicate 1
[6] = 24 h, 1 µM, compound concentration 1 uM, replicate 2
[7] = 24 h, 10 µM, compound concentration 10 uM, replicate 1
[8] = 24 h, 10 µM, compound concentration 10 uM, replicate 2
[9] = 48 h, 1 µM, compound concentration 1 uM, replicate 1
[10] = 48 h, 1 µM, compound concentration 1 uM, replicate 2
[11] = 48 h, 10 µM, compound concentration 10 uM, replicate 1
[12] = 48 h, 10 µM, compound concentration 10 uM, replicate 2

SMILES: CC(C)(C)c1cc(NC(=O)Nc2ccc(-c3cn4c(n3)sc3cc(OCCN5CCOCC5)ccc34)cc2)no1 [QUIZARTINIB]
- Population Apoptotic (%) [1]: 27%
- Population Fragmented Nuclei (%) [1]: 5%
- Population Healthy Nuclei (%) [1]: 83%
- Population Hoechst High Intensity Objects (%) [1]: 10%
- Population Membrane Permeable-Phenotype (%) [1]: 0%
- Population Mitochondria Different-Phenotype (%) [1]: 40%
- Population Mitotic Cells (%) [1]: 72%
- Population Normal (%) [1]: 89%
- Population Pyknosed Nuclei (%) [1]: 11%
- Population Tubulin-Different-Phenotype (%) [1]: 35%
- Total Cell Count [1]: 377
- Population Apoptotic (%) [2]: 34%
- Population Healthy Nuclei (%) [2]: 80%
- Population Hoechst High Intensity Objects (%) [2]: 6%
- Population Mitochondria Different-Phenotype (%) [2]: 58%
- Population Mitotic Cells (%) [2]: 65%
- Population Normal (%) [2]: 93%
- Population Pyknosed Nuclei (%) [2]: 14%
- Population Tubulin-Different-Phenotype (%) [2]: 26%
- Total Cell Count [2]: 345
- Population Apoptotic (%) [3]: 53%
- Population Fragmented Nuclei (%) [3]: 7%
- Population Healthy Nuclei (%) [3]: 71%
- Population Hoechst High Intensity Objects (%) [3]: 23%
- Population Membrane Permeable-Phenotype (%) [3]: 0%
- Population Mitochondria Different-Phenotype (%) [3]: 78%
- Population Mitotic Cells (%) [3]: 46%
- Population Normal (%) [3]: 76%
- Population Pyknosed Nuclei (%) [3]: 21%
- Population Tubulin-Different-Phenotype (%) [3]: 68%
- Total Cell Count [3]: 324
- Population Apoptotic (%) [4]: 73%
- Population Hoechst High Intensity Objects (%) [4]: 12%
- Population Mitochondria Different-Phenotype (%) [4]: 81%
- Population Mitotic Cells (%) [4]: 26%
- Population Normal (%) [4]: 87%
- Population Tubulin-Different-Phenotype (%) [4]: 63%
- Total Cell Count [4]: 293
- Population Apoptotic (%) [5]: 41%
- Population Fragmented Nuclei (%) [5]: 7%
- Population Healthy Nuclei (%) [5]: 84%
- Population Hoechst High Intensity Objects (%) [5]: 6%
- Population Membrane Permeable-Phenotype (%) [5]: 0%
- Population Mitochondria Different-Phenotype (%) [5]: 26%
- Population Mitotic Cells (%) [5]: 58%
- Population Normal (%) [5]: 93%
- Population Pyknosed Nuclei (%) [5]: 7%
- Population Tubulin-Different-Phenotype (%) [5]: 21%
- Total Cell Count [5]: 491
- Population Apoptotic (%) [6]: 38%
- Population Fragmented Nuclei (%) [6]: 5%
- Population Hoechst High Intensity Objects (%) [6]: 4%
- Population Mitochondria Different-Phenotype (%) [6]: 40%
- Population Mitotic Cells (%) [6]: 61%
- Population Normal (%) [6]: 95%
- Population Pyknosed Nuclei (%) [6]: 10%
- Population Tubulin-Different-Phenotype (%) [6]: 17%
- Total Cell Count [6]: 440
- Population Apoptotic (%) [7]: 62%
- Population Fragmented Nuclei (%) [7]: 8%
- Population Healthy Nuclei (%) [7]: 79%
- Population Hoechst High Intensity Objects (%) [7]: 16%
- Population Membrane Permeable-Phenotype (%) [7]: 0%
- Population Mitochondria Different-Phenotype (%) [7]: 63%
- Population Mitotic Cells (%) [7]: 37%
- Population Normal (%) [7]: 83%
- Population Pyknosed Nuclei (%) [7]: 12%
- Population Tubulin-Different-Phenotype (%) [7]: 57%
- Total Cell Count [7]: 413
- Population Apoptotic (%) [8]: 69%
- Population Fragmented Nuclei (%) [8]: 9%
- Population Healthy Nuclei (%) [8]: 78%
- Population Hoechst High Intensity Objects (%) [8]: 9%
- Population Mitochondria Different-Phenotype (%) [8]: 75%
- Population Mitotic Cells (%) [8]: 30%
- Population Normal (%) [8]: 90%
- Population Pyknosed Nuclei (%) [8]: 11%
- Population Tubulin-Different-Phenotype (%) [8]: 50%
- Total Cell Count [8]: 321
- Population Apoptotic (%) [9]: 21%
- Population Fragmented Nuclei (%) [9]: 12%
- Population Healthy Nuclei (%) [9]: 80%
- Population Hoechst High Intensity Objects (%) [9]: 3%
- Population Membrane Permeable-Phenotype (%) [9]: 2%
- Population Mitochondria Different-Phenotype (%) [9]: 11%
- Population Mitotic Cells (%) [9]: 78%
- Population Normal (%) [9]: 96%
- Population Pyknosed Nuclei (%) [9]: 6%
- Population Tubulin-Different-Phenotype (%) [9]: 15%
- Total Cell Count [9]: 851
- Population Fragmented Nuclei (%) [10]: 10%
- Population Healthy Nuclei (%) [10]: 82%
- Population Hoechst High Intensity Objects (%) [10]: 2%
- Population Membrane Permeable-Phenotype (%) [10]: 0%
- Population Mitochondria Different-Phenotype (%) [10]: 24%
- Population Normal (%) [10]: 97%
- Population Tubulin-Different-Phenotype (%) [10]: 18%
- Total Cell Count [10]: 566
- Population Apoptotic (%) [11]: 57%
- Population Fragmented Nuclei (%) [11]: 9%
- Population Healthy Nuclei (%) [11]: 77%
- Population Hoechst High Intensity Objects (%) [11]: 9%
- Population Membrane Permeable-Phenotype (%) [11]: 1%
- Population Mitochondria Different-Phenotype (%) [11]: 40%
- Population Mitotic Cells (%) [11]: 42%
- Population Normal (%) [11]: 90%
- Population Pyknosed Nuclei (%) [11]: 12%
- Population Tubulin-Different-Phenotype (%) [11]: 35%
- Total Cell Count [11]: 583
- Population Apoptotic (%) [12]: 58%
- Population Fragmented Nuclei (%) [12]: 11%
- Population Healthy Nuclei (%) [12]: 73%
- Population Hoechst High Intensity Objects (%) [12]: 12%
- Population Membrane Permeable-Phenotype (%) [12]: 0%
- Population Mitochondria Different-Phenotype (%) [12]: 59%
- Population Mitotic Cells (%) [12]: 41%
- Population Normal (%) [12]: 87%
- Population Pyknosed Nuclei (%) [12]: 14%
- Population Tubulin-Different-Phenotype (%) [12]: 37%
- Total Cell Count [12]: 392
